In ChEMBL document CHEMBL4371098, “C-Phycocyanin from Spirulina Inhibits α-Synuclein and Amyloid-β Fibril Formation but Not Amorphous Aggregation” (J Nat Prod, 2019) one finds inhibition, Activity and TIME data, which are given here for 1 compound.

Structures are written as SMILES. Activity calls are given as the source filed them. No cut-off for these calls is given here.

Assay [1] has as its system Alpha-synuclein (Homo sapiens), P37840 [A53T]. The assay is described as follows: Inhibition of fibril formation of human alpha-synuclein A53T mutant expressed in Escherichia coli BL21(DE3) at protein to compound molar ratio of 200:1 after 100 hrs by ThT fluorescence assay relative to control. To be noted: concentration not given here. The method, boiled down:
(§1)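 αS (10 μM) incubated 100 h at 37 °C in 500 mM ammonium acetate pH 7.4 with C-PC at αS:C-PC 2:1 to 200:1; ThT read at 440/490 nm; inhibition = end-point (100 h) ThT fluorescence with C-PC as percentage of αS alone; n = 3, mean ± SEM.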

For assay [2] the test system is unchanged. The assay is described as follows: Binding affinity to human alpha-synuclein A53T mutant expressed in Escherichia coli BL21(DE3) assessed as compound-protein stable complex formation at 2 uM after 20 hrs by size-exclusion chromatographic method. On the technique in general: SEC sorts molecules by how far they enter the pores of the column.
For assay [3] the test system is unchanged. The assay is described as follows: Inhibition of preformed fibrils of human alpha-synuclein A53T mutant expressed in Escherichia coli BL21(DE3) at 5 uM treated after 60 hrs during fibril elongation phase by ThT fluorescence assay. In outline: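 ThT-monitored αS (10 μM) aggregation at 37 °C in 500 mM ammonium acetate pH 7.4; C-PC (5 μM) added at 60 h during elongation, and fluorescence (440/490 nm) followed afterwards; n = 3.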

The next assay deals with T1, Catalase (Bos taurus) (UniProt P00432).
T1 sequence (whole entry): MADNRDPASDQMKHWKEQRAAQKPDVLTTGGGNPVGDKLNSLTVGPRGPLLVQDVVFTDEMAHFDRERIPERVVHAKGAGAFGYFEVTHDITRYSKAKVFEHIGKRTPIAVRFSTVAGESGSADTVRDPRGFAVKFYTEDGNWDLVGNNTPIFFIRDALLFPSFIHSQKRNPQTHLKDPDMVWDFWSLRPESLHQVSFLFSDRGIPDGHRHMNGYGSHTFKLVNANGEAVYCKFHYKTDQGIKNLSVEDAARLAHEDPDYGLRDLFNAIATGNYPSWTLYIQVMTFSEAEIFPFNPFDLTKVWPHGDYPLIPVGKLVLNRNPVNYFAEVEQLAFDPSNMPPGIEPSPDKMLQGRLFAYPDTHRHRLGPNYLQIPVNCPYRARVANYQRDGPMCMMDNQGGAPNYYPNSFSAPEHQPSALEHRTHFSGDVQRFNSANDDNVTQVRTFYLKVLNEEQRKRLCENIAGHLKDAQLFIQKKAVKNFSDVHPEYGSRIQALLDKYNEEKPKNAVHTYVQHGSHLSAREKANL
The assay is described as follows: Inhibition of heat-induced amorphous aggregation of bovine liver catalase at 2.5 uM measured over 2 hrs by light scattering assay. The method, boiled down: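 Catalase (5 μM) aggregated by heating at 55 °C; absorbance (light scattering) at 340 nm tracked for 2 h with or without C-PC (2.5 μM); triplicate, mean ± SEM.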

In assay [4] the test system is Alpha-synuclein (Homo sapiens), P37840 [A53T]. The assay is described as follows: Inhibition of fibril formation of human alpha-synuclein A53T mutant expressed in Escherichia coli BL21(DE3) assessed as reduction in mature fibrils formation at 2 uM after 100 hrs by uranyl acetate staining based transmission electron microscopic method. The method, boiled down: (§2)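 End-point samples from ThT aggregation assays (αS or Aβ 10 μM, C-PC 2 μM; αS 100 h, Aβ40 25 h, Aβ42 2 h) adsorbed on carbon-coated grids, negatively stained with 2% (w/v) uranyl acetate, imaged by TEM.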

For assay [5] the test system is unchanged. The assay is described as follows: Inhibition of fibril formation of human alpha-synuclein A53T mutant expressed in Escherichia coli BL21(DE3) after 100 hrs by ThT fluorescence assay. The method, boiled down:
as §1

The test system is the same in assay [6]. The assay is described as follows: Induction of conformational changes in human alpha-synuclein A53T mutant expressed in Escherichia coli BL21(DE3) assessed as ion population arrival time distribution at 2 uM after 20 hrs by ion mobility-mass spectrometry analysis (reference value: 5.23 milliseconds).
For assay [7], the target named is Amyloid-beta precursor protein (Homo sapiens) (UniProt P05067). Put plainly: Inhibition of amyloid beta (1 to 40) (unknown origin) fibril formation at 2 uM after 25 hrs by uranyl acetate staining based transmission electron microscopic method. The method, boiled down:
as §2

For assay [8], the system named is Alpha-synuclein (Homo sapiens), P37840 [A53T]. Put plainly: Binding affinity to human 15N-labeled alpha-synuclein A53T mutant expressed in Escherichia coli BL21(DE3) assessed as chemical perturbation at H50 at 7.5 uM by 2D 1H-15N HSQC NMR analysis. The method, boiled down:
(§3)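 Uniformly 15N-labelled monomeric αS (grown in M9 medium with [15N]NH4Cl, IPTG-induced) titrated with C-PC; 1H–15N HSQC spectra in 10 mM Na2HPO4, 100 mM NaCl, pH 7.4; amide chemical shift changes and signal-to-noise monitored using prior resonance assignments.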

Assay [9] has as its target Amyloid-beta precursor protein (Homo sapiens) (UniProt P05067). The assay is described as follows: Inhibition of amyloid beta (1 to 42) (unknown origin) fibril formation at 2 uM after 2 hrs by uranyl acetate staining based transmission electron microscopic method. In outline: as §2
Assay [10] has the same target. The assay is described as follows: Inhibition of amyloid beta (1 to 40) (unknown origin) fibril formation at protein to compound ratio of 5:1 after 100 hrs by ThT fluorescence assay. In outline: (§4)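 Aβ40 or Aβ42 (10 μM; NaOH-pretreated stock for monomerization) incubated with C-PC at 5:1 Aβ:C-PC in 500 mM ammonium acetate pH 7.4, 37 °C, sealed plates, up to 100 h; ThT fluorescence 440/490 nm; triplicate, mean ± SEM.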

Assay [11] is described as follows: Self fibrillation of the compound in pH 7.4 ammonium acetate buffer after 100 hrs by ThT fluorescence assay. In outline:
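C-PC alone incubated in 500 mM ammonium acetate pH 7.4 at 37 °C with ThT; fluorescence at 440/490 nm tracked over time.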

A further assay has as its system Saccharomyces cerevisiae. Put plainly: Inhibition of heat-induced amorphous aggregation of yeast ADH at 2.5 uM measured over 2 hrs by light scattering assay. The method, boiled down:
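ADH (5 μM) aggregation induced with 20 mM DTT and 2 mM EDTA (final) at 42 °C; light scattering followed as absorbance at 340 nm over 2 h, with or without C-PC (2.5 μM); triplicate, mean ± SEM.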

Assay [12] deals with Amyloid-beta precursor protein (Homo sapiens) (UniProt P05067). Put plainly: Inhibition of amyloid beta (1 to 42) (unknown origin) fibril formation at protein to compound ratio of 5:1 after 100 hrs by ThT fluorescence assay. In outline:
as §4

Assay [13] has as its system Alpha-synuclein (Homo sapiens), P37840 [A53T]. Put plainly: Binding affinity to human alpha-synuclein A53T mutant expressed in Escherichia coli BL21(DE3) assessed as compound-protein stable complex formation at 2 uM after 20 hrs by native mass spectrometry analysis. In outline: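 αS (10 μM) incubated with C-PC (2 μM) at 40 °C for 20 h, then analysed by native nanoelectrospray MS for αS–C-PC complex peaks versus monomer/dimer and C-PC oligomer species.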

The test system is the same in assay [14]. Put plainly: Binding affinity to human 15N-labeled alpha-synuclein A53T mutant expressed in Escherichia coli BL21(DE3) assessed as reduction in signal to noise ratio at 7.5 uM by 2D 1H-15N HSQC NMR analysis. In outline:
as §3

Chain of Amyloid-beta precursor protein (Homo sapiens) (P05067 whole entry): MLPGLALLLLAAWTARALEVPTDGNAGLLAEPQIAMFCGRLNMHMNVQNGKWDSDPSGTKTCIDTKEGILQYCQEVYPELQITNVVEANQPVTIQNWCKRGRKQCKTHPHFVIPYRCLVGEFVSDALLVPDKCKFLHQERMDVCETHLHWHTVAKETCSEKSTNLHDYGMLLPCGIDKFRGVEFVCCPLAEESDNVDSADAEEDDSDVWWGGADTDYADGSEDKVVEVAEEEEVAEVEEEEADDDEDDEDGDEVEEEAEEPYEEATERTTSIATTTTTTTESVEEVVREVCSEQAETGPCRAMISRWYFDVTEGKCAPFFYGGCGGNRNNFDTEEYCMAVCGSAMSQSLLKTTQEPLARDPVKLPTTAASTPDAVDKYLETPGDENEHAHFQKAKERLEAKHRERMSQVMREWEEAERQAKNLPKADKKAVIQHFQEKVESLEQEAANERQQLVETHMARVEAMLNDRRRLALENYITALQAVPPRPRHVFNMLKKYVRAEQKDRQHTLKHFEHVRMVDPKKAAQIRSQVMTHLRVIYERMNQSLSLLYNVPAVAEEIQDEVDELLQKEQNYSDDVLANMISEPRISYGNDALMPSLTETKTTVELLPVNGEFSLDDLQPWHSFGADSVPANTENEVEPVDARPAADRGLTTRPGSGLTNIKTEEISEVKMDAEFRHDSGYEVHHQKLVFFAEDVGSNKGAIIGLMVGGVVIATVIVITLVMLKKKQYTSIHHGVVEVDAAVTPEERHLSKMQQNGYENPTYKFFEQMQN

On to `C/C=C1/C(=C\c2[nH]c(/C=C3N=C(/C=C4/NC(=O)C(CC)=C4C)C(C)=C/3CCC(=O)O)c(CCC(=O)O)c2C)NC(=O)C1C` (stereo unspecified), for which the inhibition is 50% in assay [1] and “Dose-dependent effect” in assay [5]. The outcome in [2], in assay [11] and in assay [13] was inactive. Further, the inhibition result in [3], in assay [4], in assay [7], in assay [9], in [10] and in assay [12] was “Active” in each case. In addition, the inhibition result on Catalase (Bos taurus) and with Saccharomyces cerevisiae was “inactive” throughout. In addition, in assay [6], the TIME was 1.4e-06 h. In addition, the result in [8] and in assay [14] was Active.

By inhibition is commonly meant the change of the read-out against control, counted positive when it falls.
